Where only a bound is given, the exact number is not on record here.

Data set [1] can be described thus: Ratio of cytotoxicity against human Huh7.5 cells assessed as cell viability to antiviral activity against Hepatitis C virus JFH-1 J6 genotype 2a infected in human Huh7.5 cells assessed as inhibition of viral RNA replication. The data set is classed as toxicity, cell-based, Huh-7.
The nature of data set [2]: Cytotoxicity against human Huh7.5 cells assessed as cell viability after 72 hrs by MTT assay. The data set is classed as cell-based, Huh-7.
In data set [3] the test system is Hepatitis C virus. The data set can be described thus: Antiviral activity against Hepatitis C virus JFH-1 J6 genotype 2a infected in human Huh7.5 cells assessed as inhibition of viral RNA replication after 72 hrs by luciferase reporter gene assay. The data set is classed as functional, organism-based, Hepacivirus hominis. Particulars: subtype 2a JFH1 J6, Huh-7, 72 h. (In general: A reporter such as luciferase makes a cellular process visible.)

The test system of data set [4] is Hepatitis C virus. Nature of the data set: Antiviral activity against Hepatitis C virus JFH-1 J6 genotype 2a infected in human Huh7.5 cells assessed as viral RNA replication at 10 uM after 72 hrs by luciferase reporter gene assay relative to control. Particulars: subtype 2a JFH1 J6, Huh-7, 72 h.
Data set [5] is described as follows: Selectivity index, ratio of CC50 for human Huh7.5 cells to EC50 for Hepatitis C virus JFH-1 J6 genotype 2a infected in human Huh7.5 cells. Conditions: read-out: Ratio CC50/EC50. It counts as toxicity, cell-based, Huh-7.
Data set [6] is described as follows: Cytotoxicity against human Huh7.5 cells assessed as cell viability at 10 uM after 72 hrs by MTT assay relative to control. It counts as cell-based, Huh-7. Particulars: read-out: Activity. The method, boiled down:
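Rluc-J6/JFH1 RNA-transfected Huh7.5 cells screened at a single 10 µM for 72 h alongside DMSO, with clemizole as positive control. Renilla luciferase gave replication level and parallel MTT gave viability, each as percent of DMSO; ratio of viability to replication reported.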

As usually defined, the CC50 is the concentration that lowers cell viability or growth by half. As usually defined, the EC50 is the midpoint of the concentration-response curve. With `O=C(/C=C/c1c[nH]c2ccccc12)N1CCN(Cc2ccc(C(F)(F)F)cc2)CC1`, the selectivity ratio turned out to be 2.5 in data set [1] and 1.8 in data set [5]. Besides, the CC50 at 72 h in data set [2] came out at 27.9 µM. Besides, the EC50 in the data set on Hepatitis C virus [3] was 15.6 µM. The Activity at 10 µM in the data set on Hepatitis C virus [4] was 32.4%. Further, in data set [6], the viability at 72 h, 10 µM came out at 81.7%.
Turning to `C/C(=C\c1c[nH]c2ccccc12)C(=O)NCCCn1ccnc1`, the CC50 at 72 h in data set [2] was greater than 100 µM. In addition, in the data set on Hepatitis C virus [3], the EC50 was determined as 33.7 µM. Moreover, the selectivity ratio in data set [5] is greater than 3.
Take `COc1cccc2[nH]cc(/C=C(\C)C(=O)Nc3ccc(C(C)(C)C)cc3)c12`: the CC50 at 72 h in data set [2] stood at 34.1 µM. The EC50 with Hepatitis C virus [3] was determined as 17.6 µM. The selectivity ratio in data set [5] was found to be 1.9.
With `CC(C)(C)c1ccc(NC(=O)CCc2c[nH]c3ccccc23)cc1`, the CC50 at 72 h in data set [2] is 13.6 µM. Further, the EC50 in the data set on Hepatitis C virus [3] was found to be 6.1 µM. In addition, the selectivity ratio in data set [5] was 2.3.
For the molecule `COc1ccc(CNC(=O)/C=C/c2c[nH]c3ccccc23)cc1OC`, the values for the selectivity ratio in data set [1] and in data set [5] were 2.6 and 6.9, respectively. In data set [2], the CC50 at 72 h turned out to be 89.5 µM. Further, in the data set on Hepatitis C virus [3], the EC50 came to 12.9 µM. Moreover, the Activity at 10 µM with Hepatitis C virus [4] is 35.1%. The viability at 72 h, 10 µM in data set [6] was 92.2%.
Take `C/C(=C\c1c[nH]c2cc(Br)ccc12)C(=O)Nc1ccc(C(C)(C)C)cc1`: the CC50 at 72 h in data set [2] is 68.8 µM. In addition, the EC50 in the data set with Hepatitis C virus [3] was found to be 13 µM. Moreover, the selectivity ratio in data set [5] was 5.3.
For `C/C(=C\c1c[nH]c2ccccc12)C(=O)NCCN(C)C`, in that order: greater than 100 µM, 64.2 µM and greater than 1.6.
With `COc1ccc2c(/C=C(\C)C(=O)Nc3ccc(C(C)(C)C)cc3)c[nH]c2c1`, the CC50 at 72 h in data set [2] is 30.7 µM. The EC50 with Hepatitis C virus [3] came out at 8.8 µM. Further, in data set [5], the selectivity ratio was 3.5.
For `CCOC(=O)/C(C)=C/c1c[nH]c2ccccc12`, in that order: 25.3 µM, 22.2 µM and 1.1.
In the case of `Clc1ccc(Cn2c(CN3CCCC3)nc3ccccc32)cc1` [CLEMIZOLE], the selectivity ratio in data set [1] turned out to be 4.3; in data set [5], 4.9. Moreover, the CC50 at 72 h in data set [2] worked out at 39.4 µM. Further, the concentration for a half-maximal effect (EC50) in the data set with Hepatitis C virus [3] came to 8 µM. The Activity at 10 µM in the data set with Hepatitis C virus [4] is 23.4%. Moreover, the viability at 72 h, 10 µM in data set [6] is 102%.
As for `C/C(=C\c1c[nH]c2ccc(C#N)cc12)C(=O)Nc1ccc(C)cc1`, the 50% cytotoxic concentration (CC50) at 72 h in data set [2] was greater than 100 µM. Also, the EC50 in the data set with Hepatitis C virus [3] is greater than 100 µM.
As for `CNC(=O)/C(C)=C/c1c[nH]c2ccccc12`, in data set [2], the CC50 at 72 h was greater than 10 µM. The EC50 with Hepatitis C virus [3] is greater than 10 µM.
Regarding `CC(C)NC(=O)/C=C/c1c[nH]c2ccccc12`, the selectivity ratio is 1.5 in data set [1] and greater than 1.1 in data set [5]. In addition, the CC50 at 72 h in data set [2] is greater than 100 µM. In the data set on Hepatitis C virus [3], the EC50 was determined as 93.8 µM. Moreover, the Activity at 10 µM in the data set with Hepatitis C virus [4] is 69%. Further, the viability at 72 h, 10 µM in data set [6] amounted to 106%.
Take `C/C(=C\c1c[nH]c2ccccc12)C(=O)NCc1ccco1`: the CC50 at 72 h in data set [2] came out at 39.1 µM. Further, in the data set with Hepatitis C virus [3], the EC50 is 11.3 µM. The selectivity ratio in data set [5] is 3.5.
In the same order, the values of `C/C(=C\c1c[nH]c2cc(C)ccc12)C(=O)Nc1ccc(C(C)(C)C)cc1` are 25.6 µM, 4.5 µM and 5.7.
In the case of `C/C(=C\c1c[nH]c2ccccc12)C(=O)Nc1ccc(C(F)(F)F)cc1`, in data set [2], the CC50 at 72 h was determined as 94.9 µM. In addition, the EC50 in the data set on Hepatitis C virus [3] is 43.6 µM. Also, the selectivity ratio in data set [5] came out at 2.2.
`C/C(=C\c1c[nH]c2ccc(C#N)cc12)C(=O)Nc1ccc(C(C)C)cc1`: the CC50 at 72 h in data set [2] turned out to be 137 µM. In addition, the EC50 with Hepatitis C virus [3] turned out to be 37.7 µM. Besides, the selectivity ratio in data set [5] was found to be 3.6.
In the same order, the values of `COc1ccc2[nH]cc(/C=C(\C)C(=O)Nc3ccc(C(C)(C)C)cc3)c2c1` are 16.4 µM, 3 µM and 5.5.
As to `CCN(CC)C(=O)/C=C/c1c[nH]c2ccccc12`, the selectivity ratio in data set [1] worked out at 1.3; in data set [5], 1.6. The CC50 at 72 h in data set [2] was determined as 98.7 µM. In addition, the EC50 in the data set on Hepatitis C virus [3] was found to be 62.7 µM. In the data set with Hepatitis C virus [4], the Activity at 10 µM is 72%. The viability at 72 h, 10 µM in data set [6] came to 93.8%.
Regarding `C/C(=C\c1c[nH]c2cc(C(C)C)ccc12)C(=O)Nc1ccc(C(C)(C)C)cc1`, in data set [2], the CC50 at 72 h was 24.8 µM. In addition, the EC50 with Hepatitis C virus [3] was found to be 1.5 µM. Besides, in data set [5], the selectivity ratio was found to be 17.
In the case of `C/C(=C\c1c[nH]c2ccc(C)cc12)C(=O)Nc1ccc(C(C)(C)C)cc1`, the CC50 at 72 h in data set [2] is 28.1 µM. In addition, the EC50 with Hepatitis C virus [3] was found to be 6.7 µM. In data set [5], the selectivity ratio is 4.2.
With `CC(C)(C)c1ccc(NC(=O)/C=C/c2c[nH]c3ccccc23)cc1`, the values for the selectivity ratio in data set [1] and in data set [5] were 28.6 and 5.2, respectively. In addition, the CC50 at 72 h in data set [2] was found to be 10.1 µM. Further, the EC50 with Hepatitis C virus [3] amounted to 1.9 µM. Besides, the Activity at 10 µM in the data set with Hepatitis C virus [4] turned out to be 2.1%. For the same molecule, in data set [6], the viability at 72 h, 10 µM worked out at 60.1%.
As to `C/C(=C\c1c[nH]c2ccccc12)C(=O)O`, the CC50 at 72 h in data set [2] was greater than 100 µM. In addition, the EC50 in the data set on Hepatitis C virus [3] is greater than 10 µM.
For `C/C(=C\c1c[nH]c2ccc([N+](=O)[O-])cc12)C(=O)Nc1ccc(C(C)(C)C)cc1`, the CC50 at 72 h in data set [2] stood at 23.1 µM. Also, in the data set on Hepatitis C virus [3], the EC50 amounted to 6.2 µM. In addition, the selectivity ratio in data set [5] was 3.7.
Turning to `C/C(=C\c1c[nH]c2ccccc12)C(N)=O`, the CC50 at 72 h in data set [2] is greater than 10 µM. For the same molecule, the EC50 in the data set on Hepatitis C virus [3] is greater than 10 µM.
Regarding `C/C(=C\c1c[nH]c2ccccc12)C(=O)Nc1ccc(C(C)(C)C)cc1`, the CC50 at 72 h in data set [2] is 17.3 µM. In addition, the EC50 in the data set on Hepatitis C virus [3] was determined as 2.2 µM. Further, in data set [5], the selectivity ratio was 7.9.

Source of the values: ChEMBL document CHEMBL3120069, “Chemical genetics-based discovery of indole derivatives as HCV NS5B polymerase inhibitors” (Eur J Med Chem, 2014).
